Data set [1] in a line: Inhibition of fibril formation of amyloid beta (1-40) catalytic domain containing HHQKLVFFAED sequence by thioflavin T assay.
Data set [2] is described as follows: Partition coefficient, log P at pH 6 by shake flask method. The format is physicochemical. To be noted: octanol/water. The gist of the method:
(§1)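 Shake flask with octanol and phosphate buffer at the stated pH, each phase pre-saturated with the other overnight. Compound at 10^-5 mol/l in buffer-saturated octanol, absorbance (A0) read between 314 and 360 nm. Equal volumes shaken 4 h at 37 °C, left overnight, then centrifuged. Aqueous-layer absorbance (A1) read; log P = log((A0−A1)/A1).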

Data set [3] in a line: Partition coefficient, log P at pH 7.4 by shake flask method. It is filed as physicochemical. To be noted: octanol/water. Put shortly:
as §1

The next data set concerns the target Acetylcholinesterase (Electrophorus electricus, UniProt O42275). In words: Inhibition of electric eel AChE by modified Ellman's method. Put shortly: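 Ellman-based assay. IC50 is the concentration giving 50% loss of AChE activity, reported as mean ± SEM from n = 3-6 experiments.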
In general terms: DTNB colorimetry detects thiols as they appear.

Data set [4] can be described thus: Inhibition of amyloid beta (1-40) fibril formation by thioflavin T formation assay. The gist of the method:
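HFIP-pretreated Aβ film taken up in DMSO as a 2 mM stock, stored at -20 °C for at most three days. Diluted to 100 µM final peptide in 25 mM NaH2PO4, 120 mM NaCl, 3 µM thioflavin T, 0.02% NaN3, pH 7.4. Inhibitors at 0.005–0.5 mM. Incubated at 37 °C. Fluorescence read at excitation 450 nm, emission 482 nm.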

Data set [5] can be described thus: Dissociation constant, pKa at pH 7.4. It is filed as physicochemical. The gist of the method: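 Potentiometric titration: compound dissolved in 0.15 M KCl for constant ionic strength, with 30% dioxane or 80% methanol as co-solvent modifier. pH brought to 1.8 with 0.5 M HCl, then titrated with 0.5 M KOH. Dissociation constants determined at several modifier levels and pKa obtained by extrapolation of the calibration line. Electrode calibrated by blank titrations of 0.15 M KCl.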

Data set [6] can be described thus: Partition coefficient, log P at pH 7 by shake flask method. To be noted: octanol/water. It is filed as physicochemical. Put shortly: as §1
Data set [7] is described as follows: Octanol-water partition coefficient, log P at pH 7.4 by RP-HPLC. It is filed as physicochemical. Put shortly:
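Reversed-phase HPLC on an endcapped RP18 column (5 µm). Eluent methanol/phosphate buffer pH 7.4 (70/30) with 0.02% N,N-dimethylhexylamine, 1.0 ml flow. Analytes at 4 µg/ml in methanol, run in duplicate. Capacity factors converted to log P through a calibration against 2-phenylethanol, benzene, dimethylaniline, toluene, biphenyl and anthracene.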

For a further data set, the target named is Cholinesterase (Equus caballus, UniProt P81908). In words: Inhibition of horse serum BuChE by modified Ellman's method.
Data set [8] in a line: Partition coefficient, log P at pH 5 by shake flask method. The format is physicochemical. To be noted: octanol/water. Put shortly:
as §1

Data set [9] is described as follows: Induction of fibril destruction of amyloid beta (1-40) catalytic domain containing HHQKLVFFAED sequence by modified thioflavin T assay.
Data set [10] is described as follows: Inhibition of fibril formation of amyloid beta (1-40) catalytic domain containing HHQKLVFFAED sequence at 0.5 mM by thioflavin T assay.

Calls of active or inactive are those of the source. The rule behind the calls is not given here. Bounds are passed on as bounds.

Here are results for ten molecules from ChEMBL document CHEMBL1157580, “Interaction of (benzylidene-hydrazono)-1,4-dihydropyridines with beta-amyloid, acetylcholine, and butyrylcholine esterases” (Bioorg Med Chem, 2010).

Chain of Acetylcholinesterase (O42275 whole entry): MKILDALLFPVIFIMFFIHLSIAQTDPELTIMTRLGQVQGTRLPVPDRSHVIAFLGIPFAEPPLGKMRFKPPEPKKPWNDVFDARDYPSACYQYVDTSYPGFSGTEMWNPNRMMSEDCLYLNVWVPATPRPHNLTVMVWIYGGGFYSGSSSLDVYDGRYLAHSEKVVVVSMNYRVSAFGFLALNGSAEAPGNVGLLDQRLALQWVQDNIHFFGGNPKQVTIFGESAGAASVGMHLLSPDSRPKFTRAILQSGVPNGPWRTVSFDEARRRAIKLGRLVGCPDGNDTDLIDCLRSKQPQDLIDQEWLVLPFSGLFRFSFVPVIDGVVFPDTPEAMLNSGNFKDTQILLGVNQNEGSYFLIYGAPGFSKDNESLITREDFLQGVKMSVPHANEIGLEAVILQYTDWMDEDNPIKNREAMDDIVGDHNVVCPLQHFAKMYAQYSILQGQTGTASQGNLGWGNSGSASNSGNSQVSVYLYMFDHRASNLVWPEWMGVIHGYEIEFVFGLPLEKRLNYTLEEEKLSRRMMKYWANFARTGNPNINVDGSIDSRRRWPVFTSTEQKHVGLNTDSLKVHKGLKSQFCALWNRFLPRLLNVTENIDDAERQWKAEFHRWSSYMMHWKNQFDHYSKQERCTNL
Chain of Cholinesterase (P81908 whole entry): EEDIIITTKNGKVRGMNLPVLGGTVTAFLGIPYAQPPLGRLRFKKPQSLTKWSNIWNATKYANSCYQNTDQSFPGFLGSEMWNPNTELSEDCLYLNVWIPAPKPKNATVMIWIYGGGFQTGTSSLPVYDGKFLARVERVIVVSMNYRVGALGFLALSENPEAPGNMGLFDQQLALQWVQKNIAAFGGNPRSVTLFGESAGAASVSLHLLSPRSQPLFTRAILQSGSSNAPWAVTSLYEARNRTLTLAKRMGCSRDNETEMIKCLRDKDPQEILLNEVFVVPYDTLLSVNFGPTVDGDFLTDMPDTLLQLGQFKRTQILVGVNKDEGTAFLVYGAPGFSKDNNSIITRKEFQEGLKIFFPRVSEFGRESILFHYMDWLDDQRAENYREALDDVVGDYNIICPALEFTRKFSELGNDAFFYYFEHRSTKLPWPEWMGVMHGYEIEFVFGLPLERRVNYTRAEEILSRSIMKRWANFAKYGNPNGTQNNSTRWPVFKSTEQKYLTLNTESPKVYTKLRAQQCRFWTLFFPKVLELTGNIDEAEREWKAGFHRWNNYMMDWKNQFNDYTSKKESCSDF

For orientation: inhibition means how much of the control response was suppressed. One may read the logD as the decadic logarithm of the distribution of all forms, ionised or not, between an organic phase and buffer at a given pH. In general, IC50 refers to the midpoint of a concentration-inhibition curve. Read a high IC50 as weaker potency in that assay. In general, pKa refers to the negative logarithm of the acid dissociation constant. The low end stands for a stronger acid or weaker base, the high end for a weaker acid or stronger base. What is called logP is the decadic logarithm of the partition coefficient of the neutral form, usually between octanol and water. Low values mean a more hydrophilic compound, high ones a more lipophilic compound. For `Clc1cccc(Cl)c1/C=N/N=c1ccn(CCCc2ccccc2)cc1`, the inhibition entry in data set [1] is “Dose-dependent effect”. Further, the logD is 0.9 in data set [2], 3.2 in data set [3], 1.3 in data set [6] and 0.7 in [8]. In addition, the 50% inhibitory concentration (IC50) at Acetylcholinesterase amounted to 5.66 µM; against Cholinesterase, 10 µM. Further, the inhibition entry in data set [4] is “Active”. In data set [5], this molecule gave a pKa of 8.7. In data set [7], this molecule showed a logP of 3.7. In addition, the Activity result in data set [9] is “Dose-dependent effect”.
As to `Clc1cccc(Cl)c1/C=N/N=c1ccn(Cc2ccccc2)cc1`, the results for the IC50 against Acetylcholinesterase and at Cholinesterase were 17.4 µM and 8 µM, respectively. In [7], this molecule had a logP of 3.5. Also, the Activity entry in [9] was “Dose-dependent effect”.
Turning to `Clc1cccc(Cl)c1CO/N=C/c1cc[n+](CCC[n+]2ccc(/C=N/OCc3c(Cl)cccc3Cl)cc2)cc1.[Br-].[Br-]`, the inhibition result in [1] and in [4] was “Active” throughout. The IC50 at Acetylcholinesterase was found to be 0.34 µM; against Cholinesterase it was 1.83 µM. For the same molecule, the logP in data set [7] was determined as 0.65.
As to `Clc1cccc(Cl)c1CO/N=C/c1cc[n+](CCCc2ccccc2)cc1`, the inhibition entry in [1] and in [4] was “Active” throughout. The IC50 at Acetylcholinesterase turned out to be 0.18 µM; against Cholinesterase, 2.78 µM.
`Clc1cccc(Cl)c1/C=N/N=c1ccn(CCc2ccccc2)cc1`: the inhibition entry in data set [1] is “Dose-dependent effect”. The IC50 against Acetylcholinesterase came out at 56.7 µM; against Cholinesterase, 9 µM. For the same molecule, the logP in [7] amounted to 3.9. Further, the Activity result in [9] is “Dose-dependent effect”.
On to `Nc1ccc(O)cc1` [4-AMINOPHENOL], for which the IC50 was 83 µM in data set [1] and 90 µM in [4].
Take `Clc1cccc(Cl)c1/C=N/N=c1ccn(Cc2c(Cl)cccc2Cl)cc1`: the logD is 1.5 in [2], 3.4 in [3], 2.2 in [6] and 0.8 in data set [8]. The IC50 against Acetylcholinesterase worked out at 6.4 µM. For the same molecule, the inhibition entry in [4] was “Active”. Moreover, the logP in data set [7] is reported as 4. Also, the Activity result in [9] was “Dose-dependent effect”.
For the molecule `Clc1cccc(Cl)c1CON=C1CCN(CCCc2ccccc2)CC1`, the IC50 against Acetylcholinesterase is 12 µM; against Cholinesterase, above 100 µM. Besides, in data set [5], the pKa is 5.7. The logP in [7] is listed as 4.3.
As to `Cn1ccc(=N/N=C/c2c(Cl)cccc2Cl)cc1`, the IC50 on Acetylcholinesterase is 739 µM; on Cholinesterase it was 11 µM. For the same molecule, the inhibition in [10] is 60%. In addition, the lipophilicity (logP) in data set [7] is 3.4. In addition, in data set [9], the outcome was inactive.
On Acetylcholinesterase, `Clc1cccc(Cl)c1CO/N=C/C1CCN(CCCc2ccccc2)CC1` yielded an IC50 of 19.1 µM. In data set [5], this molecule had a pKa of 7.1. Besides, the logP in data set [7] came to 3.6.
